High-throughput results: PubChem, Sanford-Burnham Center for Chemical Genomics
This is a sample that favours compounds with a hit; in the whole collection about 1.8% have one here.
LMPTP inh = blocks human LMPTP phosphatase. P24666. recombinant LMPTP-A, OMFP fluorogenic substrate, fluorescence intensity. inhibition, % at 20 µM. 360,000 compounds, 0.22% hits;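 active = compounds that cut the enzyme signal by at least half of the control window in the single-dose screen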;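 also: plate controls were DMSO wells with enzyme plus substrate for no effect and substrate without enzyme for full effect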
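test system = LMPTP-A | amount = 0.625 nM LMPTP-A final | reagent = fluorogenic phosphatase substrate OMFP at 400 µM final | incubation = 50 min at room temperature | benchmarks = no-enzyme low control, uninhibited high control | medium = Bis-Tris pH 6.0, DTT, detergent | signal = fluorescence intensity of OMFP turnover product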
SUMO1-SIM PPI = modulators of human SUMO1-mediated protein-protein interactions. P63165. SUMO1 binding to a labelled peptide, TR-FRET, 1 h. inhibition, % at 20 µM. 360,000 compounds, 0.33% hits. AID 602429; in the data active = inhibition above about 37%
HKDC1 inhibitor = inhibitors of human hexokinase HKDC1; Q2TB90; 340,000 compounds, 0.16% hits; AID 493160; inhibition, % at 20 µM; recombinant HKDC1, G6PDH/diaphorase resazurin coupled fluorescence;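 active = inhibition above about 35% when tested at 20 µM, limit read from the data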;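 also: plate controls were DMSO wells with enzyme for no effect and DMSO wells lacking enzyme for full effect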
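Test system: Recombinant HKDC1 (HK5) hexokinase enzyme, produced in-house | Input: HKDC1 at 5 µg/mL | Buffer or medium: Tris pH 8.0 buffer with MgCl2, Tween-20, BSA, BME | Schedule: 90 min reaction incubation at room temperature, dark | Technique: Resazurin-to-resorufin fluorescence via G6PDH and diaphorase coupling, 525/613 nm | Controls: DMSO wells with and without enzyme mix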
Scp-1 inhibitor = blocks human Scp-1 phosphatase activity | 340,000 compounds, 0.88% hits | Recombinant Scp1, phosphopeptide, malachite green phosphate absorbance | Q9GZU7 | inhibition, % at 20 µM | AID 493091;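 active = inhibition above about 50% at 20 µM, limit read from the data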;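 also: plate controls were DMSO wells with enzyme for no effect and wells lacking enzyme for full effect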
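Test system: SCP-1 phosphatase catalytic domain, residues 76-261; measured by: colorimetric phosphate reagent with accelerator and stabiliser, absorbance at 630 nm; timing: enzyme reaction 45 min at room temperature, colour 5 min, stabilisation 30 min; also added: Phosphorylated 17-residue peptide substrate; compound dosing: one concentration, 20 µM, with 1.0% DMSO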
STEP inh = blocks human striatal-enriched tyrosine phosphatase; recombinant STEP, OMFP fluorogenic substrate, fluorescence; AID 588621; inhibition, % at 20 µM; 360,000 compounds, 0.25% hits; P54829;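 active = inhibition at 20 µM, scaled per plate between control wells, above about 37%, limit read from the data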;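 also: 0% = DMSO with enzyme and substrate and 100% = substrate only without enzyme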
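Assay system: isolated STEP enzyme. Buffer or medium: pH 6.0 Bis-Tris with DTT and Tween 20. Also added: fluorogenic phosphatase substrate OMFP at 25 µM final. Dosing: 20 µM, 1% DMSO. Timing: 20 min reaction, room temperature, in the dark. Measured by: fluorescence intensity, excitation 480 nm, emission 540 nm. Evaluation: normalized % inhibition.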
DNMT1 inh = DNMT1 (human) enzyme inhibition | 360,000 compounds, 0.83% hits | inhibition (reported as % activation of signal), % at 10 µM | DNMT1 molecular beacon, Hinp1I cleavage, fluorescence; in the data active = inhibition above about 50%
An asterisk follows results filed as active; . = not tested or not shown.

SMILES	LMPTP inh	SUMO1-SIM PPI	HKDC1 inhibitor	Scp-1 inhibitor	STEP inh	DNMT1 inh
N#Cc1c(N)[nH]c(C(=O)c2ccccc2)c1-c1ccccc1Br	1	-7	.	.	.	.
CSc1ccccc1OCc1cc(C(=O)NCCC2=CCCCC2)no1	1	-2	-8	-5	4	-1
CCOC(=O)c1cccc(NC(=S)N2CCN(c3ncc4c(=O)c(C(=O)O)cn(CC)c4n3)CC2)c1	70*	3	-7	-7	6	1
COc1ccc(Cl)cc1Nc1nc(-c2sc(NC(=O)C(C)(C)C)nc2C)cs1	2	87*	-1	2	1	-44
Cn1c(N)c(C(=O)COC(=O)COc2ccc(Br)cc2)c(=O)n(C)c1=O	-1	40*	-3	-13	-2	1
Cc1nc2ccc(S(=O)(=O)NCC(=O)NCCN3CCCCCC3)cc2s1	12	46*	3	3	5	2
CCc1ccc(S(=O)(=O)NCc2ccc(C(=O)NCCN(Cc3ccccc3)C(C)C)cc2)cc1	-2	-3	.	.	-1	-7
Cc1cc(C)c2nc(NC(=O)c3ccco3)sc2c1	2	0	3	20	0	-2
Cc1ccccc1P(=O)(c1ccccc1)c1ccccc1C	-2	44*	.	.	-3	-1
CNC(=S)N/N=C/c1ccc(-c2ccc(C(=O)O)cc2)o1	2	2	-6	52*	4	13
O=C(Nc1ccccc1OC(F)F)c1ccc(N2CCCC2=O)cc1	1	1	.	.	9	2
CCCCn1c(NC(=O)c2ccccc2Cl)c(C#N)c2nc3ccccc3nc21	17	53*	17	-4	0	76*
NC(=O)c1ccc(NC(=O)CSC2=Nc3ccccc3C3CC=NN23)cc1 (centres undefined)	0	47*	-1	-5	-2	-1
COc1cc(-c2noc(C)c2/C=C/c2ccc(C(=O)O)cc2)cc(OC)c1OC	2	-3	-2	16	2	61*
NC(=S)NN=C1CSSC1	2	-8	.	.	-1	-22
CNc1nc(-c2ccccc2)[n+](-c2ccc(C)cc2)s1	-1	0	19	83*	-3	4
COc1cc(-c2nnc(SCc3cc(=O)oc4cc(O)c(O)cc34)o2)cc(OC)c1OC	63*	30	29	73*	17	64*
Cc1[nH]nc2c1C(c1ccc(-c3ccc(Cl)cc3)o1)C(C#N)=C(N)O2 (centres undefined)	13	64*	-2	-7	-1	-7
O=C(CCNS(=O)(=O)c1ccccc1C(F)(F)F)N1CCN(C(c2ccccc2)c2ccccc2)CC1	3	2	3	-1	0	-13
O=C1OC(c2ccc(F)cc2)=N/C1=C\C=C/c1ccccc1	0	-9	10	-4	2	0
Cc1ccc(S(=O)(=O)N(C)CC(=O)N(C)CCOc2ccccc2)cc1	-1	2	.	.	0	-2
Cc1cc2nc3s/c(=C/c4ccc(-c5ccccc5C(=O)O)o4)c(=O)n3c2cc1C	7	16	15	98*	24	45
CCN1C(=O)c2ccccc2Sc2ccc(C(=O)O)cc21	-2	5	-5	-13	-2	0
Cn1nc(CC(=O)NCc2ccc(F)cc2)c2ccccc2c1=O	0	46*	-6	-13	0	4
CC(=O)OCC1=C(C(=O)O)N2C(=O)C(NC(=O)COc3ccc(F)cc3)C2SC1 (centres undefined)	0	23	0	54*	4	25
SMILES	LMPTP inh	SUMO1-SIM PPI	HKDC1 inhibitor	Scp-1 inhibitor	STEP inh	DNMT1 inh
O=C(Nc1nc(-c2ccccc2)cs1)C1CCCN(S(=O)(=O)c2ccccc2)C1 (centres undefined)	4	42*	2	-23	0	-7
C[C@@H]1COc2cc(N3CCC[C@@H]3CO)ccc2S(=O)(=O)N1	-1	5	.	.	.	.
COc1ccc(N2CCN(Cc3cc(=O)oc4cc5c(cc34)CCCC5)CC2)cc1	1	-4	1	-5	-1	56*
CCOC(=O)c1ccc(N2N=C(C)/C(=C/C=C/c3ccco3)C2=O)cc1	2	-5	-1	-15	-1	3
Cc1cccc(OCC(=O)Nc2ccccc2N2CCCCC2)c1	4	41*	4	-9	8	5
O=c1cc(CN2CCCCCCC2)c2ccccc2o1	53*	-20	.	.	5	22
N#C/C(=C\c1ccc(-c2ccc(C(=O)O)cc2)o1)C(=O)Nc1ccc(F)cc1	7	3	12	69*	6	46
CCOC(=O)c1ccccc1NC(=O)CN1CCC(n2nnc3cc(C(F)(F)F)ccc32)CC1	2	61*	1	1	2	5
COc1ccc(-c2noc(CCCC(=O)N3CCN(c4cc(C)ccc4C)CC3)n2)cc1	6	42*	12	4	7	-3
CC(CCC(C)C(C)(C)C)[C@@H]1CC[C@H]2C3C[C@H](OS(O)(=S)=S)[C@H]4C[C@H](OS(O)(=S)=S)[C@@H](OS(O)(=S)=S)C[C@]4(C)[C@H]3CC[C@]12C (some centres undefined) (tested in a mixture with another compound)	81*	45*	81*	25	31	-167
O=C(Cc1cc(C(F)(F)F)cc(C(F)(F)F)c1)Nc1c(-c2ccccc2)[nH][nH]c1=O	0	5	.	.	.	.
COc1ccc([C@H]2C[C@H](O)[C@@H](n3cc(-c4ccc(F)cc4)nn3)CN2Cc2cccs2)cc1	5	1	.	.	-3	-25
O=C(CCc1ccccc1)NC(=S)Nc1ccccc1[N+](=O)[O-]	1	-19	3	-5	1	-2
Cc1cccc(C)c1NC(=O)CSCC(=O)O	0	-2	-7	-3	-4	1
N#CC1=C(N)OC2=C(C(=O)CC(c3ccco3)C2)C1c1ccc(OCc2c(F)cccc2Cl)cc1 (centres undefined)	65*	13	-7	14	2	1
O=C(NCc1ccccc1Cl)[C@@H]1CCCN1S(=O)(=O)c1ccc(Cl)cc1	1	5	-3	47	-1	4
C[C@@H]1ON(C)[C@H]2C[C@H]3c4cc(-c5cccc(F)c5)ccc4CCN3C(=O)[C@@H]12	0	4	-10	-8	2	2
O=C(O)c1ccccc1N=Nc1c(O)[nH]c2ccc([N+](=O)[O-])cc12	21	111*	37*	81*	46*	17
CCC(C)[C@H]1CNC(=O)C(=O)N1CC1CCCCC1 (some centres undefined)	6	47*	.	.	.	.
COc1ccc(CN(C(C)=O)c2cc(C)c([N+](=O)[O-])cc2OC)cc1OC	-2	-4	.	.	0	1
Cn1nc(CC(=O)NCc2cccc3ccccc23)c2ccccc2c1=O	0	-2	-8	-6	-6	-1
CC1CCN(c2nc(/C=C/c3ccccc3)nc3ccccc23)CC1	18	-1	11	18	3	1
